Measured values from ChEMBL document CHEMBL1148788 (J Med Chem, 2007).
The source made the active and inactive calls. The calls are words filed in the database; no cut-off is given here.

Key:
[1] = test system: tsA201; assay: Displacement of [3H]methyllycaconitine from chimeric alpha-7nAChR W149Y mutant/5HT3A receptor W149Y mutant in tsA201 cells; type: cell-based; settings: Homo sapiens
Method in brief: (§1)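 tsA-201 cells transiently transfected with 4 µg WT or mutant α7/5-HT3A chimera and assayed 2 days later. Membranes washed twice at 50000g in 50 mM Tris-HCl pH 7.2. Incubated with 0.5 nM [3H]MLA and compound for 2.5 h at room temperature with shaking; nonspecific binding with 5 mM (S)-nicotine. PEI-soaked GF/C filtration, scintillation counting. Ki derived; duplicate, 3–7 experiments.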

[2] = Antagonist activity at human alpha-7 nAChR Y195A mutant coexpressed with human Ric3 in tsA201 cells by FMP assay; type: functional, cell-based
[3] = Displacement of [3H]methyllycaconitine from chimeric alpha-7nAChR W55A mutant /5HT3A receptor in tsA201 cells; type: cell-based, Homo sapiens; method in brief: as §1
[4] = Antagonist activity at human alpha7nAChR Y93A mutant co-expressed with human Ric3 in tsA201 cells by FMP assay; type: functional, cell-based
[5] = target: T1, Neuronal acetylcholine receptor subunit alpha-7 (Homo sapiens, UniProt P36544); assay: Displacement of [3H]methyllycaconitine from alpha7 nAChR in tsA201 cells co-expressed with Ric3; type: cell-based
T1 sequence (P36544 whole entry): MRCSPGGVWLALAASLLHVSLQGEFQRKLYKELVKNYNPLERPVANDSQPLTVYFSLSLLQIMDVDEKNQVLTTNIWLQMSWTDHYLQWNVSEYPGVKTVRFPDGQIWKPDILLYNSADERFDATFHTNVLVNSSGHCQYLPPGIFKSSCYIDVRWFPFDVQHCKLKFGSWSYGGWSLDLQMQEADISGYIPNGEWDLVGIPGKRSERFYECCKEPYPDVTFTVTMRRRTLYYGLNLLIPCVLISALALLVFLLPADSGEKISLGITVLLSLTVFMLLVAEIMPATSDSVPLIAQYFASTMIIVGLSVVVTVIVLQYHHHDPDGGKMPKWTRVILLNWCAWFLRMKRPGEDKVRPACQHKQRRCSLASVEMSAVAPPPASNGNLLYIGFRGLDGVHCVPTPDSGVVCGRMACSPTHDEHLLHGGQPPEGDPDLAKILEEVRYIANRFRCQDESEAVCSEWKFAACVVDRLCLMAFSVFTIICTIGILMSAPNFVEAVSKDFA

[6] = test system: tsA201; assay: Displacement of [3H]methyllycaconitine from chimeric alpha-7nAChR W55A/Y195A mutant /5HT3A receptor in tsA201 cells; type: cell-based; settings: Homo sapiens; method in brief: as §1
[7] = cells; type: functional, cell-based; settings: Homo sapiens, HEK293
[8] = Displacement of [3H]methyllycaconitine from chimeric alpha-7nAChR S148A mutant /5HT3A receptor in tsA201 cells; type: cell-based, Homo sapiens; method in brief: as §1
[9] = Displacement of [3H]methyllycaconitine from chimeric alpha7nAChR R79A mutant/5HT3A receptor R79A mutant in tsA201 cells; type: cell-based, Homo sapiens; method in brief: as §1
[10] = test system: tsA201; assay: Displacement of [3H]methyllycaconitine from chimeric alpha-7nAChR Y93A mutant/5HT3A receptor in tsA201 cells; type: cell-based; settings: Homo sapiens; method in brief: as §1
[11] = target: T1, Neuronal acetylcholine receptor subunit alpha-7; assay: Displacement of [3H]methyllycaconitine from human alpha-7 in tsA201 cells coexpressed with 5HT3A receptor; type: cell-based
[12] = Displacement of [3H]methyllycaconitine from chimeric alpha-7nAChR N107A mutant/5HT3A receptor in tsA201 cells; type: cell-based, Homo sapiens; method in brief: as §1
[13] = target: Neuronal acetylcholine receptor; alpha4/beta4 (Rattus norvegicus, UniProt P09483+P12392); assay: Displacement of [3H]epibatidine from recombinant rat alpha-4-beta-4 nAChr in HEK293 cell line; type: cell-based
Chain of Neuronal acetylcholine receptor; alpha4/beta4 (P09483 whole entry): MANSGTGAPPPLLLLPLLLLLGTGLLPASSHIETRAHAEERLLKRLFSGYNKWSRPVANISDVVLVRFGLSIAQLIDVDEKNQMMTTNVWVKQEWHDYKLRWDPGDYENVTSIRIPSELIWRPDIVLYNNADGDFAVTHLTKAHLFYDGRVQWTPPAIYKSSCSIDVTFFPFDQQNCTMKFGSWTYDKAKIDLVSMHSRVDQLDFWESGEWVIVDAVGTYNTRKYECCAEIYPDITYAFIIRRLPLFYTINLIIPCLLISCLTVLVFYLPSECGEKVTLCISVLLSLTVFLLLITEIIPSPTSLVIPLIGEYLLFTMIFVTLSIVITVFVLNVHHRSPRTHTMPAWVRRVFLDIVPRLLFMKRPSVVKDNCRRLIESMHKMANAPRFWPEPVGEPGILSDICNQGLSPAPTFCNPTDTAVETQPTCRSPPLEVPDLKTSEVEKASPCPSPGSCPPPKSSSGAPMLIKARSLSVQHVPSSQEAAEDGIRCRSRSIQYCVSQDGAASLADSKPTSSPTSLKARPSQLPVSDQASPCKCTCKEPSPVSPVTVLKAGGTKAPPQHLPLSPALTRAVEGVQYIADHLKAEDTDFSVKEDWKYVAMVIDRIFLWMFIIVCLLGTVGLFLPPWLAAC
Chain of Neuronal acetylcholine receptor; alpha4/beta4 (P12392 whole entry): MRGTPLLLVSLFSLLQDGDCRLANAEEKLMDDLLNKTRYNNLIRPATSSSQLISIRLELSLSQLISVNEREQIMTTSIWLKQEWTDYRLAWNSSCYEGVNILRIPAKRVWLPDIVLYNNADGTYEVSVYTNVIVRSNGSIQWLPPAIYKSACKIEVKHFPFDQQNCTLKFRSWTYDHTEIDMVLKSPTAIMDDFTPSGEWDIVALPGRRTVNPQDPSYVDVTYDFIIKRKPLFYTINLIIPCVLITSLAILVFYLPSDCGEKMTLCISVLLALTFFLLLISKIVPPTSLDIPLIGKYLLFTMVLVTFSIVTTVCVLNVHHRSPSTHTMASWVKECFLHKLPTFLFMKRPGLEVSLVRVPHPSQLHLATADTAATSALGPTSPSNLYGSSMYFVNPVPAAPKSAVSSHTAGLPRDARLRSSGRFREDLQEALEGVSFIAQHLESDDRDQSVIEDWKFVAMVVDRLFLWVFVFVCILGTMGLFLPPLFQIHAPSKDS

[14] = target: Neuronal acetylcholine receptor; alpha4/beta2 (Rattus norvegicus, UniProt P09483+P12390); assay: Displacement of [3H]epibatidine from rat recombinant alpha-4-beta-2 nAChR in HEK293 cell line; type: cell-based
Chain of Neuronal acetylcholine receptor; alpha4/beta2 (P09483 whole entry): as the sequence (P09483 whole entry) above
Chain of Neuronal acetylcholine receptor; alpha4/beta2 (P12390 whole entry): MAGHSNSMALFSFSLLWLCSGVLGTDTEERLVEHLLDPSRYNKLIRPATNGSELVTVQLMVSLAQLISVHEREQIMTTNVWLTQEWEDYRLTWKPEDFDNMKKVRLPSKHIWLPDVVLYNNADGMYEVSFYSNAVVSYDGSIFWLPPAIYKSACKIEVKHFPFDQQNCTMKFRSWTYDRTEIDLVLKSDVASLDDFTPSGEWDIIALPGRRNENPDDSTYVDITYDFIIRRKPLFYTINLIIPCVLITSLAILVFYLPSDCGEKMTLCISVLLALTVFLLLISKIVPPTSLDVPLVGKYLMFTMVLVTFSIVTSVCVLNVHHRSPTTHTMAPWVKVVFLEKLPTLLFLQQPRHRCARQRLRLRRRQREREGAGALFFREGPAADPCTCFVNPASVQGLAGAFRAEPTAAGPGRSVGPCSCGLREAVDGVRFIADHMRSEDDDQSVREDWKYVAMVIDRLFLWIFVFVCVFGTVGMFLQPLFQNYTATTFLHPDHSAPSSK

[15] = target: Neuronal acetylcholine receptor; alpha3/beta4 (Rattus norvegicus, UniProt P04757+P12392); assay: Antagonist activity at rat alpha3beta4 nAChR expressed in HEK293 cells by FMP assay; type: functional, cell-based, Homo sapiens
Chain of Neuronal acetylcholine receptor; alpha3/beta4 (P04757 whole entry): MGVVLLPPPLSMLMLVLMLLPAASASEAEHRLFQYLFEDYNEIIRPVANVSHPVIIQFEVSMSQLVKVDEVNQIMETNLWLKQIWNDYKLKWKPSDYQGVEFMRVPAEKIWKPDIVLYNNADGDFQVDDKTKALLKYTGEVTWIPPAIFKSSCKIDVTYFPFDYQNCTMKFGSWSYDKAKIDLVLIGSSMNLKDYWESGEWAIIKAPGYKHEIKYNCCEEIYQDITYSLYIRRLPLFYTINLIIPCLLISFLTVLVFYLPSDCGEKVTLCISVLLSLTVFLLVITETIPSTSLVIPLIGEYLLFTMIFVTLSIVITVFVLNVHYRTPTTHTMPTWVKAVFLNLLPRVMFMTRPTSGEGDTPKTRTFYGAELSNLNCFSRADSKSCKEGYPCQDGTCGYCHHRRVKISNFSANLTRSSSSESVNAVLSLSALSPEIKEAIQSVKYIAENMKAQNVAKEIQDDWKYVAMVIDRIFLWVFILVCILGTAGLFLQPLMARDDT
Chain of Neuronal acetylcholine receptor; alpha3/beta4 (P12392 whole entry): as the sequence (P12392 whole entry) above

[16] = Antagonist activity at human alpha7 nAChR W149Y mutant co-expressed with human Ric3 in tsA201 cells by FMP assay; type: functional, cell-based
[17] = Displacement of [3H]methyllycaconitine from chimeric alpha7nAChR Y195A mutant/5HT3A receptor in tsA201 cells; type: cell-based, Homo sapiens; method in brief: as §1
[18] = Displacement of [3H]methyllycaconitine from chimeric alpha-7nAChR D197A mutant/5HT3A receptor in tsA201 cells; type: cell-based, Homo sapiens; method in brief: as §1
[19] = target: T2, Glycine receptor subunit alpha-1 (Homo sapiens, UniProt P23415); assay: Antagonist activity at human glycine alpha-1 receptor in HEK293 cells by FMP assay; type: functional, cell-based
T2 sequence (P23415 whole entry): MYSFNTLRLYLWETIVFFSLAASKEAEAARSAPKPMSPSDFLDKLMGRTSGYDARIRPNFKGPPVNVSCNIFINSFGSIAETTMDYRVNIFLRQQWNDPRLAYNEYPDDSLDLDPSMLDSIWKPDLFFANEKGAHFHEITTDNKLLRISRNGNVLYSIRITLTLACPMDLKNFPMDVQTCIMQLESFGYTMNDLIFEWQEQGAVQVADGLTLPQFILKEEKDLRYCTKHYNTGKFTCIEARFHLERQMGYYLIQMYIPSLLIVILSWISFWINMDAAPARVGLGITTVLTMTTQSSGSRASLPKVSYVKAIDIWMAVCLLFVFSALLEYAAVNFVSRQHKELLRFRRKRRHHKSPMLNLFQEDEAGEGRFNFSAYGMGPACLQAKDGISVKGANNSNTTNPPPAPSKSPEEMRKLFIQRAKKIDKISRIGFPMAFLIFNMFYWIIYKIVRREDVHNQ

[20] = Displacement of [3H]methyllycaconitine from chimeric alpha-7nAChR S150A mutant/5HT3A receptor in tsA201 cells; type: cell-based, Homo sapiens; method in brief: as §1
[21] = Displacement of [3H]methyllycaconitine from chimeric alpha7nAChR W55Y mutant/5HT3A receptor in tsA201 cells; type: cell-based, Homo sapiens; method in brief: as §1
[22] = Antagonist activity at human alpha-7 nAChR Y188A mutant coexpressed with human Ric3 in tsA201 cells by FMP assay; type: functional, cell-based
[23] = Displacement of [3H]methyllycaconitine from chimeric alpha-7nAChR Y168A mutant/5HT3A receptor in tsA201 cells; type: cell-based, Homo sapiens; method in brief: as §1
[24] = Displacement of [3H]methyllycaconitine from chimeric alpha-7nAChR K145R mutant /5HT3A receptor in tsA201 cells; type: cell-based, Homo sapiens; method in brief: as §1

With `O=[N+]([O-])c1ccc(C[N+]23CC[C@@H]4[C@@H]5[C@@H]6[C@@H](OCC=C(C2)[C@@H]6C[C@@H]43)N2c3ccccc3[C@@]34CC[N+]6(Cc7ccc([N+](=O)[O-])cc7)CC7=CCO[C@H]([C@@H]([C@H]23)[C@H]7C[C@@H]46)N5c2ccccc2)cc1.[Br-].[Br-]` (stereo not given in full) the Activity [1] was “inactive”, the IC50 ([2]; read-out: IC50) was 25000 nM and the IC50 ([2]; read-out: pIC50 (converted)) was 25100 nM. It also gave a Ki [3] of 130 nM, a pKi [3] of 6.89 and an IC50 ([4]; read-out: IC50) of 19000 nM. It also gave an IC50 ([4]; read-out: pIC50 (converted)) of 19500 nM, a Ki ([5]; read-out: Ki) of 29 nM and a Ki ([5]; read-out: pKi (converted)) of 31.6 nM. For the same molecule, the Activity [6] was “inactive”, the IC50 ([7]; read-out: IC50) was > 100000 nM and the IC50 ([7]; read-out: pIC50 (converted)) was > 100000 nM. For the same molecule, the Ki [8] was 160 nM, the pKi [8] was 6.8 and the Ki [9] was 32 nM. For the same molecule, the pKi [9] was 7.5, the Activity [10] was “inactive” and the Ki ([11]; read-out: Ki) was 22 nM. For the same molecule, the Ki ([11]; read-out: pKi (converted)) was 20 nM, the Ki [12] was 17 nM and the pKi [12] was 7.76. For the same molecule, the Ki [13] was > 100000 nM, the pKi ([13]; hek293) was < 4 and the pKi ([14]; hek293) was < 4. For the same molecule, the Ki ([14]; read-out: Ki) was > 100000 nM, the pIC50 ([15]; hek293) was < 4 and the IC50 ([15]; read-out: IC50) was > 100000 nM. It also gave an IC50 ([16]; read-out: IC50) of 1200 nM, an IC50 ([16]; read-out: pIC50 (converted)) of 1170 nM and a Ki [17] of 740 nM. For the same molecule, the pKi [17] was 6.13, the Ki [18] was 31 nM and the pKi [18] was 7.51. For the same molecule, the IC50 [19] was > 100000 nM, the pIC50 ([19]; hek293) was < 4 and the Ki [20] was 35 nM. It also gave a pKi [20] of 7.45, a Ki [21] of 37 nM and a pKi [21] of 7.43. It also gave an IC50 ([22]; read-out: IC50) of 15000 nM, an IC50 ([22]; read-out: pIC50 (converted)) of 15500 nM and a Ki [23] of 34 nM. For the same molecule, the pKi [23] was 7.47, the Ki [24] was 58 nM and the pKi [24] was 7.24.
